ChEMBL document CHEMBL1759994, “The discovery and synthesis of potent zwitterionic inhibitors of renin” (Bioorg Med Chem Lett, 2011)

Assays:
[1] = Metabolic stability in dog whole blood assessed as conversion to (1R,2R)-2-((3-(((3R,4S)-N-cyclopropyl-4-(4-(2-(2,6-dichloro-4-methylphenoxy)ethoxy)phenyl)piperidine-3-carboxamido)methyl)-5-(3-methoxypropyl)phenoxy)methyl)cyclopropanecarboxylic acid after 20 mins; assay type: ADME, tissue-based, Canis lupus familiaris
Blood [2] = assay: Metabolic stability in human whole blood assessed as conversion to (1R,2R)-2-((3-(((3R,4S)-N-cyclopropyl-4-(4-(2-(2,6-dichloro-4-methylphenoxy)ethoxy)phenyl)piperidine-3-carboxamido)methyl)-5-(3-methoxypropyl)phenoxy)methyl)cyclopropanecarboxylic acid after 20 mins; assay type: ADME, tissue-based
Summary of the method: (§1)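 Prodrugs were incubated for 20 min in rat or human whole blood, or in rat or human liver S9 fraction (n = 2). The read-out was % conversion to the parent carboxylic acid.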

[3] = AUC (0 to 24 hrs) in Beagle dog at 3 mg/kg, po in 0.5% methocel; assay type: ADME, organism-based, Canis lupus familiaris; design: time < 24 hr, dose 3 mg/kg, route oral; conditions: plasma
Cytochrome P450 3A4 [4] = target: T1, Cytochrome P450 3A4 (Homo sapiens, UniProt P08684); assay: Inhibition of human CYP3A4 in human liver microsomes assessed as formation of 6beta-hydroxy-testosterone using testosterone as substrate by high throughput mass spectrometry preincubated for 30 mins in presence of NADPH; assay type: ADME, Microsome
[5] = target: Voltage-gated inwardly rectifying potassium channel KCNH2 (Homo sapiens, UniProt Q12809); assay: Binding affinity to human ERG
Renin [6] = target: T2, Renin (Homo sapiens, UniProt P00797); assay: Inhibition of human recombinant renin in human citreated-plasma
T2 sequence (P00797 whole entry): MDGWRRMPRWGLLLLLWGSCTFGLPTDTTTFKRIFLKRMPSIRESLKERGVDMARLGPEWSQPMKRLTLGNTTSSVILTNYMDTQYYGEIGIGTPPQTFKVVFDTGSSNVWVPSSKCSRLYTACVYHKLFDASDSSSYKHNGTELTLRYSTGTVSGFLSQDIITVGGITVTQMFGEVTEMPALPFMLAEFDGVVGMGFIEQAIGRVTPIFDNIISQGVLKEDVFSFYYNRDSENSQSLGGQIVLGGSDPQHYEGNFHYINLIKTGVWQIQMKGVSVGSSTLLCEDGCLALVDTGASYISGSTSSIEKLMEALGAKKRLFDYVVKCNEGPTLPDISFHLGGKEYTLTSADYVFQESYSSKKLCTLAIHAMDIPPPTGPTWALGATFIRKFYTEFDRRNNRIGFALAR

[7] = Oral bioavailability in Sprague-Dawley rat at 30 mg/kg as 0.5% methocel suspension; assay type: ADME, organism-based; conditions: in vivo
Liver [8] = assay: Metabolic stability in Sprague-Dawley rat liver S9 fraction assessed as conversion to (1R,2R)-2-((3-(((3R,4S)-N-cyclopropyl-4-(4-(2-(2,6-dichloro-4-methylphenoxy)ethoxy)phenyl)piperidine-3-carboxamido)methyl)-5-(3-methoxypropyl)phenoxy)methyl)cyclopropanecarboxylic acid after 20 mins; assay type: ADME, subcellular; conditions: s9, 20 min; summary of the method: as §1
Renin [9] = target: T2, Renin; assay: Inhibition of human recombinant renin in PBS buffer using tetradecapeptide at pH 7.4
CYP3A4 = CYP3A4 (Homo sapiens, UniProt P08684); assay: Ratio of IC50 for human CYP3A4 in absence of NADPH to IC50 for human CYP3A4 preincubated for 30 mins in presence of NADPH; conditions: read-out: Ratio IC50
[10] = Oral bioavailability in Beagle dog at 3 mg/kg in 0.5% methocel; assay type: ADME, organism-based, Canis lupus familiaris; conditions: in vivo
[11] = AUC (0 to 24 hrs) in Sprague-Dawley rat at 30 mg/kg, po as 0.5% methocel suspension; assay type: ADME, organism-based; design: time < 24 hr, dose 30 mg/kg, route oral; conditions: plasma
Blood [12] = assay: Metabolic stability in Sprague-Dawley rat whole blood assessed as conversion to (1R,2R)-2-((3-(((3R,4S)-N-cyclopropyl-4-(4-(2-(2,6-dichloro-4-methylphenoxy)ethoxy)phenyl)piperidine-3-carboxamido)methyl)-5-(3-methoxypropyl)phenoxy)methyl)cyclopropanecarboxylic acid after 20 mins; assay type: ADME, tissue-based; summary of the method: as §1
Liver [13] = assay: Metabolic stability in human liver S9 fraction assessed as conversion to (1R,2R)-2-((3-(((3R,4S)-N-cyclopropyl-4-(4-(2-(2,6-dichloro-4-methylphenoxy)ethoxy)phenyl)piperidine-3-carboxamido)methyl)-5-(3-methoxypropyl)phenoxy)methyl)cyclopropanecarboxylic acid after 20 mins; assay type: ADME, subcellular; conditions: s9, 20 min; summary of the method: as §1
Blood [14] = assay: Metabolic stability in rhesus monkey whole blood assessed as conversion to (1R,2R)-2-((3-(((3R,4S)-N-cyclopropyl-4-(4-(2-(2,6-dichloro-4-methylphenoxy)ethoxy)phenyl)piperidine-3-carboxamido)methyl)-5-(3-methoxypropyl)phenoxy)methyl)cyclopropanecarboxylic acid after 20 mins; assay type: ADME, tissue-based, Macaca mulatta
Cytochrome P450 3A4 [15] = target: T1, Cytochrome P450 3A4; assay: Inhibition of human CYP3A4 in human liver microsomes assessed as formation of 6beta-hydroxy-testosterone using testosterone as substrate by high throughput mass spectrometry in absence of NADPH; assay type: ADME, Microsome

T1 sequence (P08684 whole entry): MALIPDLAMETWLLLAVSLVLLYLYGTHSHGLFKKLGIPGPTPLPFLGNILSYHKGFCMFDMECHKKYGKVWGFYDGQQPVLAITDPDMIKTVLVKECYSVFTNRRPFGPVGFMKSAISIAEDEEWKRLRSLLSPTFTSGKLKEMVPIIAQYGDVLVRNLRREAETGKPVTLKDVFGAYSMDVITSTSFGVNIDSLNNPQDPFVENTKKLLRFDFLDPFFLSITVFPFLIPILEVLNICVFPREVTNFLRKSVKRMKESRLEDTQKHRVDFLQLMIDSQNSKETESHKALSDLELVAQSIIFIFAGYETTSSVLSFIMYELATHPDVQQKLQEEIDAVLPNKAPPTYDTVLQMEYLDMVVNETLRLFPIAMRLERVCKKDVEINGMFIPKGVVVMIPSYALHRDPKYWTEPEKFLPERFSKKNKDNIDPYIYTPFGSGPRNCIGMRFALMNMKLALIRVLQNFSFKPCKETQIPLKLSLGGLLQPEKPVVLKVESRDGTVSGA
Voltage-gated inwardly rectifying potassium channel KCNH2, sequence (Q12809 whole entry): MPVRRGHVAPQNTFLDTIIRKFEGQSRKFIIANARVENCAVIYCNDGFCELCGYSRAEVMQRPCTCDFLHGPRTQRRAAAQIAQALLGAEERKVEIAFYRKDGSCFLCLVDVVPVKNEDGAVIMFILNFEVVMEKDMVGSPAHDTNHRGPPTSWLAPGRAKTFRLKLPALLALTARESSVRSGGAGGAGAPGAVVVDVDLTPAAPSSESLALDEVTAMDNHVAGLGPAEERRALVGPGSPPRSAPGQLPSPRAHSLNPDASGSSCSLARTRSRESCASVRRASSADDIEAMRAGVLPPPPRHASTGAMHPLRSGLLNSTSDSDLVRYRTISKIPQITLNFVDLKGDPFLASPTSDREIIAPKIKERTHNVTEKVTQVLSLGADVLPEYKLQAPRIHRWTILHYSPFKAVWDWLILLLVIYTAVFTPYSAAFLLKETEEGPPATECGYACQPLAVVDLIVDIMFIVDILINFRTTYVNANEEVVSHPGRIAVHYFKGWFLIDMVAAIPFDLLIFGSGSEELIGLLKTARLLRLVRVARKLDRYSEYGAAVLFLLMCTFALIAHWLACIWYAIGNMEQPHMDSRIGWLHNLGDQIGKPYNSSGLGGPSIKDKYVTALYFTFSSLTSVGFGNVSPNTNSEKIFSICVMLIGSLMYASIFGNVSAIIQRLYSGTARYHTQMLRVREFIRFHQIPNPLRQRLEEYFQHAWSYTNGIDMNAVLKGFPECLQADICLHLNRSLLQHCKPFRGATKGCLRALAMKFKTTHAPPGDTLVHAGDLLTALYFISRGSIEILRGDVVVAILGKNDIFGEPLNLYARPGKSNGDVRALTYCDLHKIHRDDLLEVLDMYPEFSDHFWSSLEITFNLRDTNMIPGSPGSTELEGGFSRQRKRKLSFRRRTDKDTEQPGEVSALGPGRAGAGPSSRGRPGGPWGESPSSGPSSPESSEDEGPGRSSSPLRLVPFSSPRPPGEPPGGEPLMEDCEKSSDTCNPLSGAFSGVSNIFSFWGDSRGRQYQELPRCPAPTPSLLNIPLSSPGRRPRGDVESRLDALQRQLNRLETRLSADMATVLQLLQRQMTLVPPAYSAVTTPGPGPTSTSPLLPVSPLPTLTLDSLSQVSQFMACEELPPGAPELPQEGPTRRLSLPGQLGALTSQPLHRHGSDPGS
CYP3A4, sequence (P08684 whole entry): as the sequence (P08684 whole entry) above

Activity [1]: 2%
Activity (Blood [2]): 3%
AUC(0-t) at 24 h [3]: 0.01 µM·h
IC50 (Cytochrome P450 3A4 [4]): 1400 nM
IC50 (Renin [6]): 11 nM
bioavailability [7]: 52%
Activity (Liver [8]): 60%
IC50 (Renin [9]): 0.064 nM
bioavailability [10]: 6%
AUC(0-t) at 24 h [11]: 5.7 µM·h
Activity (Blood [12]): 99%
Activity (Liver [13]): 56%
Activity (Blood [14]): 15%
IC50 (Cytochrome P450 3A4 [15]): 19300 nM
SMILES: CCOC(=O)[C@H]1C[C@@H]1COc1cc(CCCOC)cc(CN(C(=O)[C@H]2CNCC[C@@H]2c2ccc(OCCOc3c(Cl)cc(C)cc3Cl)cc2)C2CC2)c1
Ki [5]: 80 nM
IC50 shift (CYP3A4): 14
